Results taken from ChEMBL document CHEMBL1122463, “2,3-dihydro-3-(1-pyrryl)spiro[benzofuran-2,4'-piperidine]s and 2,3-dihydro-3-(1-pyrryl)spiro[benzofuran-2,3'-pyrrolidine]s: novel antihypertensive agents” (1983).
“And” between values parts separate entries of the source, which are not always exact repeats. Equal entries are not always repeated.

Legend:
Canis familiaris [1] = experiment: Hemodynamic effect in sinoaortic- deafferented hypertensive dog measured as mean arterial BP after 0 min of 5 mg/kg dose; type: functional, Canis lupus familiaris
Canis familiaris [2] = experiment: Hemodynamic effect in sinoaortic- deafferented hypertensive dog measured as mean arterial BP after 30 min of 5 mg/kg dose; type: functional, Canis lupus familiaris
Canis familiaris [3] = experiment: Hemodynamic effect in sinoaortic- deafferented hypertensive dog measured as mean arterial BP after 5 min of 5 mg/kg dose; type: functional, Canis lupus familiaris
Canis familiaris [4] = experiment: Hemodynamic effect in sinoaortic- deafferented hypertensive dog measured as mean arterial BP after 60 min of 5 mg/kg dose; type: functional, Canis lupus familiaris
Canis familiaris [5] = experiment: Mean arterial BP after administration at a dose of 10 mg/kg iv.; type: functional, Canis lupus familiaris
Canis familiaris [6] = experiment: Mean arterial BP before administration at a dose of 10 mg/kg iv.; type: functional, Canis lupus familiaris
Canis familiaris [7] = experiment: effect of compound at a dose of 10 mg/kg iv, on standard cardiovascular in anesthetized normotensive dogs after administration of carbachol.; type: functional, Canis lupus familiaris, Heart
Procedure, shortened: (§1)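 Bilateral vagotomy was performed. BP was recorded via a femoral artery, with iv dosing via a femoral vein; BP and heart rate were recorded continuously. Each iv challenge was given twice before test drug and once after. Challenge doses were epinephrine and norepinephrine 0.5–1.0 μg/kg, and isoproterenol and carbachol 0.25 μg/kg.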

Canis familiaris [8] = experiment: effect of compound at a dose of 10 mg/kg iv, on standard cardiovascular in anesthetized normotensive dogs after administration of epinephrine.; type: functional, Canis lupus familiaris, Heart; procedure, shortened: as §1
Canis familiaris [9] = experiment: effect of compound at a dose of 10 mg/kg iv, on standard cardiovascular in anesthetized normotensive dogs after administration of isoproterenol.; type: functional, Canis lupus familiaris, Heart; procedure, shortened: as §1
Canis familiaris [10] = experiment: effect of compound at a dose of 10 mg/kg iv, on standard cardiovascular in anesthetized normotensive dogs after administration of norepinephrine.; type: functional, Canis lupus familiaris, Heart; procedure, shortened: as §1
Canis familiaris [11] = experiment: effect of compound at a dose of 10 mg/kg iv, on standard cardiovascular in anesthetized normotensive dogs after administration of tyramine.; type: functional, Canis lupus familiaris, Heart
Canis familiaris [12] = experiment: effect of compound at a dose of 10 mg/kg iv, on standard cardiovascular in anesthetized normotensive dogs before administration of carbachol.; type: functional, Canis lupus familiaris, Heart; procedure, shortened: as §1
Canis familiaris [13] = experiment: effect of compound at a dose of 10 mg/kg iv, on standard cardiovascular in anesthetized normotensive dogs before administration of epinephrine.; type: functional, Canis lupus familiaris, Heart; procedure, shortened: as §1
Canis familiaris [14] = experiment: effect of compound at a dose of 10 mg/kg iv, on standard cardiovascular in anesthetized normotensive dogs before administration of isoproterenol.; type: functional, Canis lupus familiaris, Heart; procedure, shortened: as §1
Canis familiaris [15] = experiment: effect of compound at a dose of 10 mg/kg iv, on standard cardiovascular in anesthetized normotensive dogs before administration of norepinephrine.; type: functional, Canis lupus familiaris, Heart; procedure, shortened: as §1
Canis familiaris [16] = experiment: effect of compound at a dose of 10 mg/kg iv, on standard cardiovascular in anesthetized normotensive dogs before administration of tyramine.; type: functional, Canis lupus familiaris, Heart
Canis familiaris [17] = experiment: Mean heart rate after administration at a dose of 10 mg/kg iv.; type: functional, Canis lupus familiaris
Canis familiaris [18] = experiment: Mean heart rate before administration at a dose of 10 mg/kg iv.; type: functional, Canis lupus familiaris
Canis familiaris [19] = experiment: Hemodynamic effect in sinoaortic- deafferented hypertensive dog measured as heart rate after 0 min of 5 mg/kg dose; type: functional, Canis lupus familiaris
Canis familiaris [20] = experiment: Hemodynamic effect in sinoaortic- deafferented hypertensive dog measured as heart rate after 30 min of 5 mg/kg dose; type: functional, Canis lupus familiaris
Canis familiaris [21] = experiment: Hemodynamic effect in sinoaortic- deafferented hypertensive dog measured as heart rate after 5 min of 5 mg/kg dose; type: functional, Canis lupus familiaris
Canis familiaris [22] = experiment: Hemodynamic effect in sinoaortic- deafferented hypertensive dog measured as heart rate after 60 min of 5 mg/kg dose; type: functional, Canis lupus familiaris
Rattus norvegicus [23] = species on record: Rattus norvegicus; experiment: hypotensive activity in renal hypertensive rats by using tail-cuff method measured as BP on day/h postdrug; type: functional, Blood
Procedure, shortened: (§2)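 Renal hypertension (modified Grollman) was made in male Sprague-Dawley rats under pentobarbital sodium 50 mg/kg ip. The right kidney was removed, and silk sutures around both poles of the left kidney constricted the parenchyma. After 3 weeks of stabilization, rats with systolic BP >150 mmHg were used. Compounds were given orally. Systolic BP was measured by tail-cuff predose and at the stated day/h after dosing.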

Rattus norvegicus [24] = species on record: Rattus norvegicus; experiment: hypotensive activity in renal hypertensive rats by using tail-cuff method measured as initial BP; type: functional, Blood; procedure, shortened: as §2
Rattus norvegicus [25] = species on record: Rattus norvegicus; experiment: Oral hypotensive activity in spontaneously hypertensive rats by using tail-cuff method measured as the initial BP; type: functional, Blood
Procedure, shortened: (§3)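 Okamoto-Aoki strain spontaneously hypertensive rats. Compounds were suspended in distilled water with Tween 80 and given orally every day at 50, 30, 10 or 3 mg/kg. Systolic BP was measured by tail-cuff plethysmography on day 1 (predose and 2 h), day 3 (predose and 2 h) and day 5 (predose, 2 and 4 h). The screen used 4 rats; dose-response used 4–8 rats per dose.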

Rattus norvegicus [26] = experiment: Oral hypotensive activity in spontaneously hypertensive rats by using tail-cuff method measured as change in systolic BP at the dose of 50 mg/kg po.; type: functional, Blood; procedure, shortened: as §3
Rattus norvegicus [27] = species on record: Rattus norvegicus; experiment: Hypotensive activity in renal hypertensive rats by using tail-cuff method measured as BP on day/h postdrug; type: functional, Blood
Procedure, shortened: (§4)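 Renal hypertension made in male Sprague-Dawley rats (Grollman modification). Under pentobarbital (50 mg/kg ip), the right kidney was removed and silk sutures tied around both poles of the left kidney to constrict it. After 3 weeks, rats with systolic BP >150 mmHg were used. Compound given po daily to 4 rats. Systolic BP by tail-cuff plethysmography at the listed day/hour after dosing.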

Rattus norvegicus [28] = species on record: Rattus norvegicus; experiment: Hypotensive activity in renal hypertensive rats by using tail-cuff method measured as change in BP on day/h postdrug; type: functional, Blood; procedure, shortened: as §4
Rattus norvegicus [29] = species on record: Rattus norvegicus; experiment: Oral hypotensive activity in spontaneously hypertensive rats by using tail-cuff method measured as change in systolic BP; type: functional, Blood
Procedure, shortened: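 Okamoto-Aoki spontaneously hypertensive rats. Compound suspended in distilled water with Tween 80, given po daily, screening dose 50 mg/kg, dose-response at 50, 30, 10 or 3 mg/kg unless stated. Systolic BP by tail-cuff plethysmography on day 1 predose and 2 h, day 3 predose and 2 h, and day 5 predose, 2 and 4 h. Reported as peak decrease on day 3 (or day 5) at 2 h ± SEM. n = 4 in screen, 4–8 per dose.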

Rattus norvegicus [30] = experiment: Oral hypotensive activity in spontaneously hypertensive rats by using tail-cuff method measured as change in systolic BP at the dose of 30 mg/kg po.; type: functional, Blood; procedure, shortened: as §3
Canis familiaris [31] = experiment: Hemodynamic effect in sinoaortic- deafferented hypertensive dog measured as cardiac output after 0 min of 10 mg/kg
Canis familiaris [32] = experiment: Hemodynamic effect in sinoaortic- deafferented hypertensive dog measured as cardiac output after 5 min of 10 mg/kg
Canis familiaris [33] = experiment: Hemodynamic effect in sinoaortic- deafferented hypertensive dog measured as cardiac output after 30 min of 10 mg/kg
Canis familiaris [34] = experiment: Hemodynamic effect in sinoaortic- deafferented hypertensive dog measured as cardiac output after 60 min of 10 mg/kg
Canis familiaris [35] = experiment: Hemodynamic effect in sinoaortic- deafferented hypertensive dog measured as left ventricular pressure after 0 min of 10 mg/kg
Canis familiaris [36] = experiment: Hemodynamic effect in sinoaortic- deafferented hypertensive dog measured as left ventricular pressure after 5 min of 10 mg/kg
Canis familiaris [37] = experiment: Hemodynamic effect in sinoaortic- deafferented hypertensive dog measured as left ventricular pressure after 30 min of 10 mg/kg
Canis familiaris [38] = experiment: Hemodynamic effect in sinoaortic- deafferented hypertensive dog measured as left ventricular pressure after 60 min of 10 mg/kg
Rattus norvegicus [39] = experiment: Oral hypotensive activity in spontaneously hypertensive rats by using tail-cuff method measured as change in systolic BP at the dose of 10 mg/kg po.; type: functional, Blood
Procedure, shortened: (§5)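 SHR of the Okamoto-Aoki strain, dosed orally every day with compound suspended in distilled water with Tween 80. Systolic pressure was taken by tail-cuff plethysmography on day 1 (predose, 2 h), day 3 (predose, 2 h) and day 5 (predose, 2 and 4 h). Initial BP is the pretreatment systolic pressure, with 4–8 rats per dose in the dose-response screen.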

Rattus norvegicus [40] = experiment: Oral hypotensive activity in spontaneously hypertensive rats by using tail-cuff method measured as change in systolic BP at the dose of 25 mg/kg po.; type: functional, Blood; procedure, shortened: as §5

CCN1CCC2(CC1)Oc1ccccc1C2n1cccc1 (stereo not drawn)
BP (Canis familiaris [1]): 165 mmHg | BP (Canis familiaris [2]): 98 mmHg | BP (Canis familiaris [3]): 121 mmHg | BP (Canis familiaris [4]): 103 mmHg | BP (Canis familiaris [5]): 106.3 mmHg | BP (Canis familiaris [6]): 132.7 mmHg | BP (Canis familiaris [7]): -37 mmHg | BP (Canis familiaris [8]): 59.7 mmHg | BP (Canis familiaris [9]): -39.3 mmHg | BP (Canis familiaris [10]): 66 mmHg | BP (Canis familiaris [11]): 84.3 mmHg | BP (Canis familiaris [12]): -52 mmHg | BP (Canis familiaris [13]): 44.8 mmHg | BP (Canis familiaris [14]): -34.3 mmHg | BP (Canis familiaris [15]): 56.7 mmHg | BP (Canis familiaris [16]): 64.3 mmHg | Rate (Canis familiaris [17]): 126 beats min-1 | Rate (Canis familiaris [18]): 167 beats min-1 | Rate (Canis familiaris [19]): 170 beats min-1 | Rate (Canis familiaris [20]): 126 beats min-1 | Rate (Canis familiaris [21]): 134 beats min-1 | Rate (Canis familiaris [22]): 132 beats min-1 | BP (Rattus norvegicus [23]): 131 mmHg and 113 mmHg and 116 mmHg and 129 mmHg | BP (Rattus norvegicus [24]): 162 mmHg | BP (Rattus norvegicus [25]): 180 mmHg and 214 mmHg | BP (Rattus norvegicus [26]): 187 mmHg | Delta blood pressure (Rattus norvegicus [26]): 71 mmHg | BP (Rattus norvegicus [27]): 110 mmHg | Delta blood pressure (Rattus norvegicus [28]): 31 mmHg and 52 mmHg and 49 mmHg and 46 mmHg and 33 mmHg | Delta blood pressure (Rattus norvegicus [29]): 27 mmHg and 38 mmHg | BP (Rattus norvegicus [30]): 187 mmHg | Delta blood pressure (Rattus norvegicus [30]): 71 mmHg | Cardiac output (Canis familiaris [31]): 2120 mL/min | Cardiac output (Canis familiaris [32]): 1600 mL/min | Cardiac output (Canis familiaris [33]): 1530 mL/min | Cardiac output (Canis familiaris [34]): 1600 mL/min | dP/dt (Canis familiaris [35]): 27.2 1/Pmax | dP/dt (Canis familiaris [36]): 20.3 1/Pmax | dP/dt (Canis familiaris [37]): 21.2 1/Pmax | dP/dt (Canis familiaris [38]): 25.6 1/Pmax

O=C(CCCN1CCC2(CC1)Oc1ccccc1C2n1cccc1)c1ccc(F)cc1 (stereo not drawn)
BP (Rattus norvegicus [25]): 199 mmHg | Delta blood pressure (Rattus norvegicus [29]): 37 mmHg

CCCN1CCC2(CC1)Oc1ccccc1C2n1cccc1 (stereo not drawn)
BP (Rattus norvegicus [25]): 177 mmHg | Delta blood pressure (Rattus norvegicus [29]): 14 mmHg

N/C(=N\O)N1CCC2(CC1)Oc1ccccc1C2n1cccc1 (stereo not drawn)
BP (Rattus norvegicus [25]): 209 mmHg | Delta blood pressure (Rattus norvegicus [29]): 24 mmHg

c1ccc2c(c1)OC1(CCNCC1)C2n1cccc1 (stereo not drawn)
BP (Rattus norvegicus [39]): 198 mmHg | Delta blood pressure (Rattus norvegicus [39]): 33 mmHg | BP (Rattus norvegicus [40]): 200 mmHg | Delta blood pressure (Rattus norvegicus [40]): 49 mmHg | BP (Rattus norvegicus [26]): 189 mmHg | Delta blood pressure (Rattus norvegicus [26]): 43 mmHg

c1ccc(CCN2CCC3(CC2)Oc2ccccc2C3n2cccc2)cc1 (stereo not drawn)
BP (Rattus norvegicus [25]): 203 mmHg and 180 mmHg and 176 mmHg
